Screening results (PubChem)
The list is not random: actives were taken first. Their share in the collection is about 3.7%.
B2AR ag – agonists of human beta-2 adrenergic receptor inducing internalization. response, % (test concentration not listed). Am2.2-beta2AR cells, FAP receptor internalization, flow cytometry. P07550. 340,000 tested, 0.43% active;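 active = response above a set limit, near 3 SD of response in nonfluorescent compounds, cut at about 42% in these data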
UPR CHOP act – apoptotic UPR (CHOP) activation; activation, % at 10 µM; AID 449763; CHO-CHOP luciferase reporter, luminescence; percent of tunicamycin response over DMSO baseline; 330,000 tested, 0.34% active;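 active = at 10 µM dose, activation of 40% or more, normalized to positive control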;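 also: 100% = tunicamycin at 10 µg/mL and 0% = DMSO alone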
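System: CHO-CHOP luciferase reporter cell line | Buffer or medium: F12 medium containing 10% fetal bovine serum | Doses: One dose, 10 µM in 0.5% DMSO | Times: 6 h compound exposure at 37 °C after overnight seeding | Signal: Luciferase luminescence | Read-out: % activation vs tunicamycin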
UPR XBP1 act – adaptive UPR (XBP1) activation; CHO-XBP1 luciferase reporter, IRE1-XBP1 UPR activation, luminescence; percent of tunicamycin response, DMSO as zero; activation, % at 20 µM; 330,000 tested, 0.33% active;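 active = versus positive control, 20 µM dose yields 30% or more activation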;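 also: 100% = tunicamycin at 10 µg/mL and 0% = DMSO only wells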
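Test system: CHO-XBP1 luciferase reporter cells | Buffer or medium: Serum-containing F12 medium, 10% FBS | Schedule: 6 h compound exposure at 37 °C, 5% CO2 | Detection: Steady-Glo luciferase glow luminescence, 10 min after reagent addition | Read-out basis: Activation, % of tunicamycin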
Mdm2-MdmX inh – human Mdm2/MdmX binding inhibition | O15151+Q00987 | SaOS-2 split-luciferase Mdm2/MdmX complementation, luminescence | inhibition, % at 8 µM | 330,000 tested, 3% active | AID 485346;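 active = inhibition of at least 50% at 8 µM in the primary screen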
Target sequence (O15151 whole entry, looked up): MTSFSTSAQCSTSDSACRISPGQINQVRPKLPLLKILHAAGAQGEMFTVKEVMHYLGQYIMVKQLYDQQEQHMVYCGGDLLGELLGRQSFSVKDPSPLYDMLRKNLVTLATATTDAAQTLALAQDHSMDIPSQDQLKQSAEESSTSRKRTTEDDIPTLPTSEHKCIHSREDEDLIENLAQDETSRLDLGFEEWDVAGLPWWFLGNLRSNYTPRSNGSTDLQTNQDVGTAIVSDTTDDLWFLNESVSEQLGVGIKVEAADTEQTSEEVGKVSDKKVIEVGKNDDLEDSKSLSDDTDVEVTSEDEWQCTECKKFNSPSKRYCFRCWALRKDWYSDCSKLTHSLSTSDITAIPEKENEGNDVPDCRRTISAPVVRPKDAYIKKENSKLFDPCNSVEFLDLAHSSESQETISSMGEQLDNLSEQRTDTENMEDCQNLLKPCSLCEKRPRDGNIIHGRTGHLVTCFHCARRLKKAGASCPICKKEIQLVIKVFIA
Target sequence (Q00987 whole entry, looked up): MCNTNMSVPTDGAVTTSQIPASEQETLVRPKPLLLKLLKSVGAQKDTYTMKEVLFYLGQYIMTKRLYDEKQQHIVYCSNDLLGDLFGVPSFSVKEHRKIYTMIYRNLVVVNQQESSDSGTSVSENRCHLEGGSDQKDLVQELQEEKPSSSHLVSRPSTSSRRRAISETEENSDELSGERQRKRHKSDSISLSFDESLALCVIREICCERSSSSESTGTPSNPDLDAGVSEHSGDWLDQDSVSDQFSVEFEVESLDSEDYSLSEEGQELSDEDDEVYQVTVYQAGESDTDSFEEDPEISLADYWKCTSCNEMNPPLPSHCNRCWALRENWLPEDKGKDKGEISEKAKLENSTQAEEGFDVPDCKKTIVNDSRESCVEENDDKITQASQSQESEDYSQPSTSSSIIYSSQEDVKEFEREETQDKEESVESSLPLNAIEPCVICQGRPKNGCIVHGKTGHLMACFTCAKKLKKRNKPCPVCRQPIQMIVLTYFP
Mdm2 ligase inh – Mdm2 E3 ligase (human) inhibition; Q00987; cell-based MDM2 ubiquitination luciferase reporter, 2 h; 0 = plate control, 100 = twice control, blank-subtracted; signal enhancement, % at 5 µM; 210,000 tested, 0.11% active; AID 1230;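 active = signal enhancement of 30% or more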;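 also: luminescence tracks abundance of the self-degrading MDM2-luciferase fusion protein; higher signal means inhibition of MDM2 E3 ligase activity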
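Assay system: mammalian cells stably expressing self-ubiquitinating, self-degrading MDM2 E3–luciferase fusion. Quantity: 2000 cells in each well. Medium: DMEM culture medium. Compound dosing: single-point 5 µM. Timing: cell settling 4 h, compound treatment 2 h, both 37 °C. Technique: luciferase luminescence. Read-out basis: percent signal gain over controls, blank-subtracted. Benchmarks: plate controls and plate blanks.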
Dynein cargo inh – blocks dynein driven cargo transport along microtubules | AID 1381 | 220,000 tested, 0.47% active | z-score, hits read low | 3617.4 mouse cells, GR-EGFP nuclear translocation imaging; test concentration mostly 20 µM; stimulated with dexamethasone, 1 µM; stronger effect = lower value;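 active = plate z-score of nuclear minus cytoplasmic receptor signal below a set negative limit, without overly bright fluorescence or cell loss, cut at about -3.5 in these data, passing the limit was not always enough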;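 also: z-score of nuclear minus cytoplasmic ring GR-EGFP intensity difference per well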
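Buffer or medium: tetracycline-free induction medium containing charcoal-stripped FBS / Reagent: dexamethasone agonist, 1.0 µM final, for 30 min / Technique: automated 10x imaging of fixed Hoechst-stained cells / Times: induction 48 h, compound 1 h, agonist 30 min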
Mdm2 MdmX conf – confirmation of human Mdm2/MdmX interaction inhibitors | inhibition, % at 8 µM | shares compounds with Mdm2-MdmX inh | 10,000 tested, 55% active | Mdm2-MdmX binding, luminescent assay; in the data active = inhibition above about 40%
FLuc counter – counter-screen for Mdm2/MdmX inhibitors: full-length luciferase. shares compounds with Mdm2-MdmX inh. SaOS-2 full-length luciferase counterscreen, luminescence. inhibition, % at 8 µM. 6,200 tested, 77% active;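 active = mean inhibition at 8 µM reaching about 37%, which flags the compound as non-specific, limit read from the data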;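 also: p53-null SaOS-2 cells with luciferase driven by a doxycycline-inducible promoter; compound on cells about two nights before reading with doxycycline added after day one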
Active calls of the source: *; · = no result shown.

SMILES	B2AR ag	UPR CHOP act	UPR XBP1 act	Mdm2-MdmX inh	Mdm2 ligase inh	Dynein cargo inh	Mdm2 MdmX conf	FLuc counter
COc1ccc(/C=c2/sc3n(c2=O)C(c2ccccc2OC)C2=C(N=3)c3ccccc3CC2)cc1O (centres undefined)	-9.5	2.9	2.4	69.6*	-5.5	-0.239	87.0*	29.6
CC(C)C1C(c2ccccc2)NC(c2ccccc2)CC1(O)c1ccc(F)cc1 (centres undefined)	0.0	1.0	-2.2	39.1	-14.4	1.32	·	·
CCOc1ccccc1NC(=O)Nc1ccc2c(c1)OCO2	-1.2	3.9	3.8	13.5	·	·	·	·
CCOc1ccccc1NC(=O)NNC(=O)CCc1ccc(OC)cc1	7.1	0.0	1.0	-15.6	·	·	·	·
COCCNC(=O)C(=O)NCC1OCCN1S(=O)(=O)c1cc(F)ccc1F (centres undefined)	-1.0	-0.5	-2.1	1.3	·	·	·	·
Cc1ccc(C(=O)/C=C/c2ccc(-c3ccccc3[N+](=O)[O-])o2)cc1	4.7	2.2	0.4	11.4	-3.4	-0.716	·	·
Cc1ccnc(NC(=O)C(Cc2ccccc2)NC(=O)c2ccccc2)c1 (centres undefined)	-5.2	-0.6	0.2	10.4	·	·	·	·
Cc1cccc(NC(=O)c2nc[nH]c2C(=O)N[C@@H](Cc2ccccc2)C(=O)OC(C)(C)C)c1	0.7	0.0	28.2	63.7*	-7.6	-0.762	26.4	·
COc1ccc(C(=O)Nc2nc3ccccc3s2)c(OC)c1	14.2	-11.8	-13.6	100.3*	·	·	98.6*	52.1*
Cc1ccc(C)c(OCc2ccc(C(=O)Nc3ccc([N+](=O)[O-])cn3)o2)c1	9.3	2.6	-2.9	35.6	·	·	·	·
CCOC(=O)C1(CCOC)CCN(C(=O)c2ccc(CSC)o2)CC1	-1.2	-1.3	-5.0	-0.8	·	·	·	·
CC(C)c1ccc(O)c(NC(=S)NC(=O)c2ccc3c(c2)OCO3)c1	1.5	5.2	0.9	17.7	·	·	·	·
COc1cc(C(=O)O/N=C(\N)c2ccccn2)cc(OC)c1OC	2.9	3.3	5.8	67.4*	-15.6	-0.751	-1.6	·
CCC(Sc1nc2cc3c(cc2c(=O)n1Cc1ccco1)OCO3)C(=O)Nc1ccccc1OC (centres undefined)	-3.8	-0.9	1.0	61.1*	-12.2	-0.62	44.4*	80.4*
OC(CNCc1ccncc1)c1ccccc1 (centres undefined)	4.8	0.9	-3.0	17.4	·	·	·	·
CCS(=O)(=O)Nc1ccc(C2=NN(C(=O)c3ccco3)C(c3ccco3)C2)cc1 (centres undefined)	2.6	0.7	-0.7	53.1*	·	·	74.2*	56.1*
COc1ccc(-n2nc3c(N4CCC(C(=O)NCc5ccccc5C)CC4)nnc(C)c3c2C)cc1	82.0*	4.6	-2.0	99.7*	·	·	97.8*	50.9*
CCn1c(SCC(=O)Nc2ccc(NC(C)=O)cc2)nc2c([nH]c3ccccc32)c1=O	-20.8	0.4	-2.0	52.5*	·	·	43.7*	44.1*
CCn1cnc2c1c(=O)n(CC(=O)OC(C)C(N)=O)c(=O)n2Cc1ccccc1 (centres undefined)	-2.6	-1.2	-1.1	16.5	·	·	·	·
Cc1ccc(SCCC(=O)N/N=C/c2ccccc2O)cc1	-1.7	-2.1	0.9	52.0*	-6.6	-0.769	43.8*	46.8*
CSc1nc2nccc(/C=C\c3ccccc3)n2n1	-13.2	1.0	-1.7	75.2*	-2.7	-1.74	66.2*	23.7
N=c1n(CCCOc2ccccc2Cl)c2ccccc2n1CC(N)=O	-3.4	0.5	0.4	64.7*	-14.1	-0.251	42.5*	62.7*
Cc1cccc(OCC(=O)Nc2ccccc2N2CCCC2)c1C	31.9	0.7	-3.1	10.6	·	·	·	·
CCN(CC)CCOC(=O)/C=C/c1ccccc1	4.8	0.4	-2.9	19.7	-1.1	1.46	·	·
COCCCNC(=O)c1ccc(Cn2c(=O)c3ccccc3n(Cc3cc(C)ccc3C)c2=O)cc1	-0.8	2.5	-0.4	10.8	-10.1	1.03	·	·
SMILES	B2AR ag	UPR CHOP act	UPR XBP1 act	Mdm2-MdmX inh	Mdm2 ligase inh	Dynein cargo inh	Mdm2 MdmX conf	FLuc counter
CC(C)(CN1CCCC1)NS(=O)(=O)c1ccc(Cl)cc1	17.5	-0.1	5.0	-27.3	·	·	·	·
CC1(c2ccccc2)NC(=O)N(CC(=O)Nc2ccc3c(c2)CCC3)C1=O (centres undefined)	-6.1	3.4	-0.4	13.6	·	·	·	·
CCc1ccc(CN(C)Cc2nc(-c3cccc(Cl)c3)no2)nc1	1.8	-0.7	-2.2	12.2	0.7	0.173	·	·
COc1ccc(OCc2cc(C(=O)NC3Cc4ccccc4C3)no2)c(Cl)c1	-4.8	0.2	-2.3	51.7*	·	·	70.5*	71.7*
Cc1ccc(NC(=O)c2nc[nH]c2C(=O)NCCCCNC(=O)c2[nH]cnc2C(=O)Nc2ccc(C)cc2)cc1	14.6	13.9	24.7	79.6*	·	·	21.0	·
O=C(CCS(=O)(=O)Cc1ccccc1)Nc1nc2c(s1)CCCC2	10.2	-1.2	0.6	56.0*	-4.0	0.201	63.0*	61.0*
Cc1ccc(NS(=O)(=O)c2ccc(C(=O)NNC(=O)c3ccccc3O)cc2)cc1	7.6	0.0	-2.8	62.2*	·	·	55.4*	51.9*
CCN1C(=O)[C@H]2[C@@H](c3ccc(-c4ccc(Cl)c(Cl)c4)cc3)N3CCCC[C@@]3(C(=O)OC)[C@H]2C1=O	7.6	0.4	-1.4	65.6*	·	·	23.9	·
COc1cc(-c2onc3ccc(Br)cc23)cc(OC)c1OC	-10.8	-0.8	-1.7	50.1*	-14.1	-1.42	52.5*	59.6*
